Experimental data published in PubChem BioAssay.
Active and inactive are the calls of the source.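 How the source made its calls, unless noted: active means viability at or below 30% in both replicate assays; inconclusive means viability at or below 30% in just one of the two assays; inactive means the rest.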

Tests used:
[1] = HUVEC growth inhibition – cell-based, human, primary screen (AID 575); settings: HUVEC proliferation, CellTiter-Glo luminescence, 72 h; at 10 µM; stronger effect = lower value;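 further: 100% = median of untreated cell wells with 0.1% DMSO on each plate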
Procedure, shortened: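 System – primary HUVEC, no more than 12 passages · Medium – Low-serum (2% FBS) EBM, supplemented · Times – 72 h exposure, 37 °C, 5% CO2, 30 min RT equilibration · Measured by – luminescent ATP assay · Read-out – % viability relative to median vehicle-well signal on each plate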

[2] = growth inhibitors of H69AR lung tumor, primary screen, human, duplicate replicates (AID 580;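 active means viability at or under a set limit in both replicates, limit being median viability minus 3 SD, cut at about 48% in these data, passing the limit was not always enough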;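 further: 100% = mean luminescence of untreated wells and 0% = no signal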); settings: H69AR lung tumor cells viability, ATP luminescence, 72 h; at 10 µM; stronger effect = lower value
[3] = reversal of MRP1-mediated doxorubicin resistance, pilot screen, H69AR cells, doxorubicin co-treatment (AID 601;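 active means viability loss from added drug above about 55%, and viability with drug at most 40%, in both replicates, limit read from the data, passing the limit was not always enough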); settings: CellTiter-Glo, 72 h, at 10 µM; for differential viability (reversal): stronger effect = higher value
[4] = 384-well plate pilot, post-Golgi transport modulator project, inhibition of yeast transport mutant growth (AID 636; in the data active means inhibition above about 31%); settings: absorbance 615 nm, about 18 h, stronger effect = higher value
[5] = growth suppression of yeast trafficking mutant, preliminary HTS, modulators of trafficking downstream of Golgi apparatus project, 1536-format plate, OD 615 nm (AID 637; in the data active means inhibition above about 30%); settings: yeast transport mutant growth, absorbance 615 nm, 18 h; stronger effect = higher value
[6] = H69AR cells + 2 uM doxorubicin, measured here: viability with 2 uM doxorubicin, stronger effect = lower value
[7] = H69AR cells, compound alone cytotoxicity

SMILES | viability [1] | viability [2] | differential viability (reversal) ([3]; H69AR cells + 2 uM doxorubicin) | viability [3, 6] [%] | viability [3, 7] [%] | inhibition [4] | inhibition [5]
CCOC(=O)C1=C(CC)Nc2ccccc2N=C1NC(=O)Nc1ccccc1OC | 50.5% (inactive) | 74% (inactive) | -0.52% (inactive) | 74.5 | 74 | 0.52% (inactive) | 1.11% (inactive)
COc1ccccc1C(=O)Nc1ccccc1C(=O)N1CCCC1 | 92.3% (inactive) | 96% (inactive) | 11.9% (inactive) | 84.1 | 96 | -4.68% (inactive) | 1.27% (inactive)
Cc1cc(C(=O)Nc2cccc(O)c2)c(C)o1 | 87.1% (inactive) | 90% (inactive) | 3.61% (inactive) | 86.4 | 90 | -4.55% (inactive) | 3.17% (inactive)
Cc1ccc(N2CC(C(=O)Nc3ccc4c(c3)OCO4)CC2=O)cc1 (stereo not given) | 101% (inactive) | 99.6% (inactive) | 12% (inactive) | 87.6 | 99.6 | -3.25% (inactive) | -0.79% (inactive)
CCn1nnc(NC(=O)c2ccccc2Br)n1 | 103% (inactive) | 99.9% (inactive) | 10.5% (inactive) | 89.4 | 99.9 | -8.93% (inactive) | 2.86% (inactive)
CCCC(C)C1C(C#N)=C(N)Oc2cc(C)oc(=O)c21 (stereo not given) | 98.4% (inactive) | 85.7% (inactive) | -6.91% (inactive) | 92.6 | 85.7 | -2.5% (inactive) | 4.76% (inactive)
O=C1CC(Cc2ccccc2)C(=O)N1CCc1ccc2c(c1)OCO2 (stereo not given) | 97.7% (inactive) | 102% (inactive) | 4.62% (inactive) | 97.7 | 102 | -5.32% (inactive) | 3.65% (inactive)
O=C(Nc1nc(-c2ccc(S(=O)(=O)N3CCCCCC3)cc2)cs1)c1cccs1 | 73.6% (inactive) | 64.6% (inactive) | -4.63% (inactive) | 69.2 | 64.6 | -6.62% (inactive) | -3.81% (inactive)
Cc1nc(SCC(=O)CC(=O)OC(C)C)c(C#N)c(C)c1C | 99.8% (inactive) | 95% (inactive) | 6.36% (inactive) | 88.7 | 95 | -2.8% (inactive) | 3.33% (inactive)
CCOC(=O)N1CCN(C(=O)Nc2ccc3oc(C)nc3c2)CC1 | 98.2% (inactive) | 93.2% (inactive) | -0.96% (inactive) | 94.1 | 93.2 | -2.63% (inactive) | 0% (inactive)
CC1CCCC(NC(=O)CN2CCN(Cc3ccc(Cl)cc3)C2=O)C1C (stereo not given) | 108% (inactive) | 103% (inactive) | 16.2% (inactive) | 86.4 | 103 | -1.43% (inactive) | 4.92% (inactive)
Cc1nc(C)c(C(=O)C2=C(O)C(=O)N(CCCn3ccnc3)C2c2ccccc2)s1 (stereo not given) | 94.5% (inactive) | 95% (inactive) | 0.995% (inactive) | 94.1 | 95 | -0.13% (inactive) | -2.54% (inactive)
COc1cc2c(cc1OC)CN(Cc1nc3ccsc3c(=O)[nH]1)CC2 | 99.5% (inactive) | 92.2% (inactive) | 7.59% (inactive) | 84.6 | 92.2 | -2.73% (inactive) | 3.17% (inactive)
Nc1ccc(Sc2nnnn2-c2ccccc2)c(Cl)c1 | 101% (inactive) | 92% (inactive) | -9.96% (inactive) | 102 | 92 | -6.32% (inactive) | -2.06% (inactive)
O=C(Nc1ccccc1C(=O)N1CCOCC1)C1COc2ccccc2O1 (stereo not given) | 100% (inactive) | 103% (inactive) | 6.71% (inactive) | 96.6 | 103 | -0.53% (inactive) | 0% (inactive)
O=C(CCSc1nc(-c2ccco2)cc(C(F)(F)F)n1)NCCc1ccccc1 | 80.7% (inactive) | 79% (inactive) | -15.4% (inactive) | 94.4 | 79 | -4.53% (inactive) | 1.11% (inactive)
N#CCc1nc(CSc2nc3ccccc3s2)cs1 | 99.1% (inactive) | 91.3% (inactive) | 8.82% (inactive) | 82.4 | 91.3 | -1.04% (inactive) | 3.02% (inactive)
COc1ccccc1C(=O)Nc1c2c(nn1-c1cccc(C)c1C)CS(=O)(=O)C2 | 49.2% (inactive) | 95.2% (inactive) | 22.9% (inactive) | 72.3 | 95.2 | -4.13% (inactive) | 1.94% (inactive)
Cc1[nH]nc2c1C1(CCN(C(=O)c3ccccc3)CC1)C(C#N)=C(N)O2 | 104% (inactive) | 98.7% (inactive) | 3.04% (inactive) | 95.7 | 98.7 | 0.52% (inactive) | 6.83% (inactive)
C/C(=N\O)c1ccc2c3c([nH]c2c1)CCCC3 | 25.3% (active) | 88.1% (inactive) | -8.65% (inactive) | 96.8 | 88.1 | -3.77% (inactive) | -0.16% (inactive)

SMILES | viability [1] | viability [2] | differential viability (reversal) ([3]; H69AR cells + 2 uM doxorubicin) | viability [3, 6] [%] | viability [3, 7] [%] | inhibition [4] | inhibition [5]
CCOc1ccc(-c2nc(C#N)c(N3CCN(C)CC3)o2)cc1 | 82.1% (inactive) | 97.6% (inactive) | 0.87% (inactive) | 96.7 | 97.6 | -1.6% (inactive) | 11.3% (inactive)
O=C(CCCn1c(=O)c2sccc2n(CC(=O)NCc2ccco2)c1=O)NCc1ccco1 | 90.4% (inactive) | 100% (inactive) | 20% (inactive) | 80 | 100 | -2.86% (inactive) | 2.54% (inactive)
COc1ccc(-c2noc(CCC(=O)Nc3nc4ccccc4s3)n2)cc1 | 88.2% (inactive) | 88.1% (inactive) | -3.04% (inactive) | 91.1 | 88.1 | 2.21% (inactive) | 7.46% (inactive)
Cc1cc(NC(=O)c2ccc3nc(-c4ccccc4)c(-c4ccccc4)nc3c2)no1 | 23.6% (active) | 13.4% (active) | -1.37% (inactive) | 14.8 | 13.4 | -1.05% (inactive) | 0.79% (inactive)
CSc1nsc(SCC(=O)N2CCc3ccccc32)n1 | 98.6% (inactive) | 96.8% (inactive) | 4.61% (inactive) | 92.2 | 96.8 | -6.05% (inactive) | 3.33% (inactive)
CCOc1ccc(OCc2cccc(C(=O)N3CCOCC3)c2)cc1 | 83.9% (inactive) | 94.5% (inactive) | 0.305% (inactive) | 94.2 | 94.5 | -5.87% (inactive) | 2.7% (inactive)
Cc1ccc2c(COn3nnc4ccc(S(=O)(=O)N(C)C)cc43)cc(=O)oc2c1C | 79.5% (inactive) | 72.1% (inactive) | -3.53% (inactive) | 75.6 | 72.1 | -1.04% (inactive) | 2.7% (inactive)
Cc1cccc(-n2ncc3c(NCc4ccccn4)ncnc32)c1 | 97.5% (inactive) | 89.6% (inactive) | 1.75% (inactive) | 87.8 | 89.6 | -1.17% (inactive) | -4.6% (inactive)
O=c1cc(CSc2nnc(COc3ccc(Cl)cc3)o2)c2ccccc2[nH]1 | 86.8% (inactive) | 90.2% (inactive) | -2.67% (inactive) | 92.9 | 90.2 | -2.11% (inactive) | -6.67% (inactive)
Cn1c(=O)c(=O)n(C)c2cc(S(=O)(=O)Nc3ccc4c(c3)OCCO4)ccc21 | 99.5% (inactive) | 94.9% (inactive) | 6.65% (inactive) | 88.2 | 94.9 | -0.67% (inactive) | 8.41% (inactive)
Cc1ccc(-n2c(-c3ccncc3)nnc2-c2cccs2)cc1 | 95.2% (inactive) | 79.9% (inactive) | 39.3% (inactive) | 40.6 | 79.9 | -6.53% (inactive) | 9.37% (inactive)
COC(=O)C1=C(C)N(c2ccc(C(=O)OC)cc2)C(=O)C1 | 86.9% (inactive) | 88.8% (inactive) | 2.86% (inactive) | 86 | 88.8 | -0.39% (inactive) | 1.43% (inactive)
CCCCCCn1c(CN2CCN(Cc3ccccc3)CC2)nc2c1c(=O)n(C)c(=O)n2C | 86.6% (inactive) | 70.9% (inactive) | 38.8% (inactive) | 32.1 | 70.9 | -5.48% (inactive) | 4.55% (inactive)
Cc1ccc(NC(=O)CC2Nc3ccccc3NC2=O)cc1Cl (stereo not given) | 10.1% (active) | 27.8% (active) | -17.1% (inactive) | 44.9 | 27.8 | -1.17% (inactive) | -3.49% (inactive)
COCCn1nnnc1C(C(C)C)N(Cc1cccnc1)Cc1ccccc1Cl (stereo not given) | 96.4% (inactive) | 83.8% (inactive) | 34.7% (inactive) | 49 | 83.8 | -2.34% (inactive) | 2.06% (inactive)
CN(C)c1nc(N)nc(CSc2nnnn2-c2cccc3ccccc23)n1 | 99.9% (inactive) | 70.1% (inactive) | -3.27% (inactive) | 73.4 | 70.1 | -6.58% (inactive) | 4.13% (inactive)
CSc1cccc(NC(=O)C2CCN(S(C)(=O)=O)CC2)c1 | 107% (inactive) | 90.3% (inactive) | 0.77% (inactive) | 89.6 | 90.3 | -4.08% (inactive) | 2.06% (inactive)
C=CCSc1n[nH]c(-c2ccc(OC)cc2)n1 | 108% (inactive) | 90.3% (inactive) | 2.41% (inactive) | 87.9 | 90.3 | -4.53% (inactive) | -2.06% (inactive)
O=C(c1ccc2c(c1)OCO2)N1CCNc2ccccc2C1 | 90.4% (inactive) | 99.6% (inactive) | 11.9% (inactive) | 87.7 | 99.6 | 0.65% (inactive) | 3.17% (inactive)
COc1ccc(Br)cc1S(=O)(=O)N1CCOCC1 | 99.7% (inactive) | 87.2% (inactive) | 3.77% (inactive) | 83.5 | 87.2 | -2.76% (inactive) | 1.75% (inactive)
